Source: ChEMBL document CHEMBL1153736, “Application of ring-closing metathesis macrocyclization to the development of Tsg101-binding antagonists” (Bioorg Med Chem Lett, 2010)
pKd: −log10 of the molar value. Numbered stars: 1 amine (or outer) side, 2 acyl side, 3 side chain; on linkers, the order of the positions; unused ones are H or OH. Bridge positions count the residues as written; N and C are the ends. Square brackets hold non-standard residues; d marks the D form. Peptide text beside a SMILES is read from it. * marks the point of attachment. Fluorescein(5-NHCS) = O=C1OC2(c3ccc(O)cc3Oc3cc(O)ccc32)c2cc(NC(=S)*)ccc21; Gly(N-but-3-enyl) = O=C(CN(CCC=[*:3])[*:1])[*:2]; X3 = O=C(CN(CCCCCCC=[*:3])[*:1])[*:2]; N(7-octenyl)Gly = C=CCCCCCCNCC(=O)O; X4 = O=C(CN(CCCCC=[*:3])[*:1])[*:2]; X1 = O=C(CN(CCCC=[*:3])[*:1])[*:2]; X2 = O=C(CN(CC=[*:3])[*:1])[*:2]; Ava = NCCCCC(=O)O

Tests used:
HeLa = assay: Cellular uptake in human HeLa cells assessed as fluorescence intensity by FACS analysis relative to control; type: ADME, cell-based; settings: in the assay text read “fluorescence microscopy” for “FACS analysis”
Method in brief: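 Uptake of FITC-tagged peptide-peptoid hybrids was measured by fluorescence microscopy. The value is the average fluorescence intensity of treated cells, quantified from at least 20 cells taken from 4–6 fields, each field holding about 5 cells.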

[1] = biological target: T1, Tumor susceptibility gene 101 protein (Homo sapiens, UniProt Q99816); assay: Binding affinity to ubiquitin E2 variant domain of human Tsg101 by fluorescent anisotropy
T1 sequence (Q99816 whole entry): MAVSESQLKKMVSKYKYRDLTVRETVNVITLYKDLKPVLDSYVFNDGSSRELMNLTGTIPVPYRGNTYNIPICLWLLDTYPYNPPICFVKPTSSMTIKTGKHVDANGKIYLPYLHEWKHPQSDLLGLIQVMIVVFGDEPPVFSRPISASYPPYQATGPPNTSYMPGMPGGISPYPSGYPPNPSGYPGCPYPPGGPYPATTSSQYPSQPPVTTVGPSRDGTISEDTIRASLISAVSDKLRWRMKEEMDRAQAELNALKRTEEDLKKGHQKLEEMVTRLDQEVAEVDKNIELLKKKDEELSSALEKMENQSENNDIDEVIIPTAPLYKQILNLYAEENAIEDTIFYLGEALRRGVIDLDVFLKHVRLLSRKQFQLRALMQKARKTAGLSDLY

Compound	Drug uptake (HeLa) [%]	pKd [1]
C=CCN(CC(=O)N[C@@H](CCC(=O)O)C(=O)N1CCC[C@H]1C(=O)N[C@H](C(=O)N[C@@H](C)C(=O)N1CCC[C@H]1C(=O)N1CCC[C@H]1C(=O)N[C@@H](CCC(=O)O)C(=O)N(CC=C)CC(N)=O)[C@@H](C)O)C(=O)CCCCNC(=S)Nc1ccc2c(c1)C1(OC2=O)c2ccc(O)cc2Oc2cc(O)ccc21 (stereo in doubt; 1'-(1,1))	74	–
C[C@@H]1NC(=O)[C@H]([C@@H](C)O)NC(=O)[C@@H]2CCCN2C(=O)[C@H](CCC(=O)O)NC(=O)CN(C(=O)CCCCNC(=S)Nc2ccc3c(c2)C2(OC3=O)c3ccc(O)cc3Oc3cc(O)ccc32)CCC/C=C\CN(CC(N)=O)C(=O)[C@H](CCC(=O)O)NC(=O)[C@@H]2CCCN2C(=O)[C@@H]2CCCN2C1=O	–	< 3.30
C[C@@H]1NC(=O)[C@H]([C@@H](C)O)NC(=O)[C@@H]2CCCN2C(=O)[C@H](CCC(=O)O)NC(=O)CN(C(=O)CCCCNC(=S)Nc2ccc3c(c2)C2(OC3=O)c3ccc(O)cc3Oc3cc(O)ccc32)CCCCCC/C=C\CCCCCCN(CC(N)=O)C(=O)[C@H](CCC(=O)O)NC(=O)[C@@H]2CCCN2C(=O)[C@@H]2CCCN2C1=O	328	–
C=CCCCCCCN(CC(=O)N[C@@H](CCC(=O)O)C(=O)N1CCC[C@H]1C(=O)N[C@H](C(=O)N[C@@H](C)C(=O)N1CCC[C@H]1C(=O)N1CCC[C@H]1C(=O)N(CCCCCCC=C)CC(=O)N[C@@H](CCC(=O)O)C(N)=O)[C@@H](C)O)C(=O)CCCCNC(=S)Nc1ccc2c(c1)C1(OC2=O)c2ccc(O)cc2Oc2cc(O)ccc21 ({Fluorescein(5-NHCS)-Ava}-[N(7-octenyl)Gly]EPTAPP[N(7-octenyl)Gly]E-NH2)	40	–
C[C@@H]1NC(=O)[C@H]([C@@H](C)O)NC(=O)[C@@H]2CCCN2C(=O)CN(C(=O)[C@@H]2CCCN2C(=O)CCCCNC(=S)Nc2ccc3c(c2)C2(OC3=O)c3ccc(O)cc3Oc3cc(O)ccc32)CC/C=C/CCCCCCN(CC(=O)N[C@@H](CCC(=O)O)C(N)=O)C(=O)[C@@H]2CCCN2C(=O)[C@@H]2CCCN2C1=O ({Fluorescein(5-NHCS)-Ava}-P[Gly(N-but-3-enyl)]PTAPP[X3]E-NH2; staple (E) 2-8)	76	–
C[C@@H]1NC(=O)[C@H]([C@@H](C)O)NC(=O)[C@@H]2CCCN2C(=O)[C@H](CCC(=O)O)NC(=O)CN(C(=O)CCCCNC(=S)Nc2ccc3c(c2)C2(OC3=O)c3ccc(O)cc3Oc3cc(O)ccc32)CCC=CCN(CC(N)=O)C(=O)[C@H](CCC(=O)O)NC(=O)[C@@H]2CCCN2C(=O)[C@@H]2CCCN2C1=O	–	< 3.30
C=CCCCCCCN(CC(=O)N1CCC[C@H]1C(=O)N[C@H](C(=O)N[C@@H](C)C(=O)N1CCC[C@H]1C(=O)N1CCC[C@H]1C(=O)N(CCCCCCC=C)CC(=O)N[C@@H](CCC(=O)O)C(N)=O)[C@@H](C)O)C(=O)[C@@H]1CCCN1C(=O)CCCCNC(=S)Nc1ccc2c(c1)C1(OC2=O)c2ccc(O)cc2Oc2cc(O)ccc21 ({Fluorescein(5-NHCS)-Ava}-P[N(7-octenyl)Gly]PTAPP[N(7-octenyl)Gly]E-NH2)	45	–
H-PEPTAPPEE-OH	74	–
C[C@@H]1NC(=O)[C@H]([C@@H](C)O)NC(=O)[C@@H]2CCCN2C(=O)[C@H](CCC(=O)O)NC(=O)CN(C(=O)CCCCNC(=S)Nc2ccc3c(c2)C2(OC3=O)c3ccc(O)cc3Oc3cc(O)ccc32)CC/C=C/CCCCCCN(CC(=O)N[C@@H](CCC(=O)O)C(N)=O)C(=O)[C@@H]2CCCN2C(=O)[C@@H]2CCCN2C1=O ({Fluorescein(5-NHCS)-Ava}-[Gly(N-but-3-enyl)]EPTAPP[X3]E-NH2; staple (E) 1-8)	100	–
C[C@@H]1NC(=O)[C@H]([C@@H](C)O)NC(=O)[C@@H]2CCCN2C(=O)CN(C(=O)[C@@H]2CCCN2C(=O)CCCCNC(=S)Nc2ccc3c(c2)C2(OC3=O)c3ccc(O)cc3Oc3cc(O)ccc32)CC/C=C\CCCCCCN(CC(N)=O)C(=O)[C@H](CCC(=O)O)NC(=O)[C@@H]2CCCN2C(=O)[C@@H]2CCCN2C1=O	77	–
C[C@@H]1NC(=O)[C@H]([C@@H](C)O)NC(=O)[C@@H]2CCCN2C(=O)CN(C(=O)[C@@H]2CCCN2C(=O)CCCCNC(=S)Nc2ccc3c(c2)C2(OC3=O)c3ccc(O)cc3Oc3cc(O)ccc32)CC/C=C\CN(CC(=O)N[C@@H](CCC(=O)O)C(N)=O)C(=O)[C@@H]2CCCN2C(=O)[C@@H]2CCCN2C1=O ({Fluorescein(5-NHCS)-Ava}-P[Gly(N-but-3-enyl)]PTAPP[X2]E-NH2; staple (Z) 2-8)	–	3.77
C[C@@H]1NC(=O)[C@H]([C@@H](C)O)NC(=O)[C@@H]2CCCN2C(=O)[C@H](CCC(=O)O)NC(=O)CN(C(=O)CCCCNC(=S)Nc2ccc3c(c2)C2(OC3=O)c3ccc(O)cc3Oc3cc(O)ccc32)CC/C=C\CCCCCCN(CC(N)=O)C(=O)[C@H](CCC(=O)O)NC(=O)[C@@H]2CCCN2C(=O)[C@@H]2CCCN2C1=O	100	–
C[C@@H]1NC(=O)[C@H]([C@@H](C)O)NC(=O)[C@@H]2CCCN2C(=O)CN(C(=O)[C@@H]2CCCN2C(=O)CCCCNC(=S)Nc2ccc3c(c2)C2(OC3=O)c3ccc(O)cc3Oc3cc(O)ccc32)CCCCCC/C=C\CCCCCCN(CC(=O)N[C@@H](CCC(=O)O)C(N)=O)C(=O)[C@@H]2CCCN2C(=O)[C@@H]2CCCN2C1=O ({Fluorescein(5-NHCS)-Ava}-P[X3]PTAPP[X3]E-NH2; staple (Z) 2-8)	200	–
C[C@@H]1NC(=O)[C@H]([C@@H](C)O)NC(=O)[C@@H]2CCCN2C(=O)CN(C(=O)[C@@H]2CCCN2C(=O)CCCCNC(=S)Nc2ccc3c(c2)C2(OC3=O)c3ccc(O)cc3Oc3cc(O)ccc32)C/C=C\CN(CC(=O)N[C@@H](CCC(=O)O)C(N)=O)C(=O)[C@@H]2CCCN2C(=O)[C@@H]2CCCN2C1=O ({Fluorescein(5-NHCS)-Ava}-P[X2]PTAPP[X2]E-NH2; staple (Z) 2-8)	–	3.66
C[C@@H]1NC(=O)[C@H]([C@@H](C)O)NC(=O)[C@@H]2CCCN2C(=O)CN(C(=O)[C@@H]2CCCN2C(=O)CCCCNC(=S)Nc2ccc3c(c2)C2(OC3=O)c3ccc(O)cc3Oc3cc(O)ccc32)CCCC=CCN(CC(=O)N[C@@H](CCC(=O)O)C(N)=O)C(=O)[C@@H]2CCCN2C(=O)[C@@H]2CCCN2C1=O ({Fluorescein(5-NHCS)-Ava}-P[X1]PTAPP[X2]E-NH2; staple 2-8)	–	< 3.30
C[C@@H]1NC(=O)[C@H]([C@@H](C)O)NC(=O)[C@@H]2CCCN2C(=O)[C@H](CCC(=O)O)NC(=O)CN(C(=O)CCCCNC(=S)Nc2ccc3c(c2)C2(OC3=O)c3ccc(O)cc3Oc3cc(O)ccc32)CCCC/C=C\CN(CC(N)=O)C(=O)[C@H](CCC(=O)O)NC(=O)[C@@H]2CCCN2C(=O)[C@@H]2CCCN2C1=O	–	< 3.30
C[C@@H]1NC(=O)[C@H]([C@@H](C)O)NC(=O)[C@@H]2CCCN2C(=O)[C@H](CCC(=O)O)NC(=O)CN(C(=O)CCCCNC(=S)Nc2ccc3c(c2)C2(OC3=O)c3ccc(O)cc3Oc3cc(O)ccc32)CCC/C=C\CCCCCCN(CC(N)=O)C(=O)[C@H](CCC(=O)O)NC(=O)[C@@H]2CCCN2C(=O)[C@@H]2CCCN2C1=O	–	3.97
C[C@@H]1NC(=O)[C@H]([C@@H](C)O)NC(=O)[C@@H]2CCCN2C(=O)CN(C(=O)[C@@H]2CCCN2C(=O)CCCCNC(=S)Nc2ccc3c(c2)C2(OC3=O)c3ccc(O)cc3Oc3cc(O)ccc32)CCCCCC/C=C\CCCCCCN(CC(N)=O)C(=O)[C@H](CCC(=O)O)NC(=O)[C@@H]2CCCN2C(=O)[C@@H]2CCCN2C1=O	199	–
C=CCCCCCCN(CC(N)=O)C(=O)[C@H](CCC(=O)O)NC(=O)[C@@H]1CCCN1C(=O)[C@@H]1CCCN1C(=O)[C@H](C)NC(=O)[C@@H](NC(=O)[C@@H]1CCCN1C(=O)CN(CCCCCCC=C)C(=O)[C@@H]1CCCN1C(=O)CCCCNC(=S)Nc1ccc2c(c1)C1(OC2=O)c2ccc(O)cc2Oc2cc(O)ccc21)[C@@H](C)O	42	–
C=CCN(CC(N)=O)C(=O)[C@H](CCC(=O)O)NC(=O)[C@@H]1CCCN1C(=O)[C@@H]1CCCN1C(=O)[C@H](C)NC(=O)[C@@H](NC(=O)[C@@H]1CCCN1C(=O)CN(CC=C)C(=O)[C@@H]1CCCN1C(=O)CCCCNC(=S)Nc1ccc2c(c1)C1(OC2=O)c2ccc(O)cc2Oc2cc(O)ccc21)[C@@H](C)O	98	–
C[C@@H]1NC(=O)[C@H]([C@@H](C)O)NC(=O)[C@@H]2CCCN2C(=O)CN(C(=O)[C@@H]2CCCN2C(=O)CCCCNC(=S)Nc2ccc3c(c2)C2(OC3=O)c3ccc(O)cc3Oc3cc(O)ccc32)CCCCC=CCN(CC(N)=O)C(=O)[C@H](CCC(=O)O)NC(=O)[C@@H]2CCCN2C(=O)[C@@H]2CCCN2C1=O	–	3.97
C[C@@H]1NC(=O)[C@H]([C@@H](C)O)NC(=O)[C@@H]2CCCN2C(=O)CN(C(=O)[C@@H]2CCCN2C(=O)CCCCNC(=S)Nc2ccc3c(c2)C2(OC3=O)c3ccc(O)cc3Oc3cc(O)ccc32)CCCC/C=C/CN(CC(=O)N[C@@H](CCC(=O)O)C(N)=O)C(=O)[C@@H]2CCCN2C(=O)[C@@H]2CCCN2C1=O ({Fluorescein(5-NHCS)-Ava}-P[X4]PTAPP[X2]E-NH2; staple (E) 2-8)	–	< 3.30
C=CCCCCCCN(CC(=O)N[C@@H](CCC(=O)O)C(=O)N1CCC[C@H]1C(=O)N[C@H](C(=O)N[C@@H](C)C(=O)N1CCC[C@H]1C(=O)N1CCC[C@H]1C(=O)N[C@@H](CCC(=O)O)C(=O)N(CCCCCCC=C)CC(N)=O)[C@@H](C)O)C(=O)CCCCNC(=S)Nc1ccc2c(c1)C1(OC2=O)c2ccc(O)cc2Oc2cc(O)ccc21	35	–
